Test [1] has as its system Streptococcus agalactiae. Put plainly: Antibacterial activity against Streptococcus agalactiae ATCC 12386 by broth microdilution method. In kind it is functional. An outline of the steps:
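MIC was found by EUCAST broth microdilution in duplicate over 12.5–125 μM, using compounds from 10 mM stocks in 20% DMSO diluted in water. OD600 was plotted as a concentration-effect curve, and MIC was taken as the concentration giving an OD600 of 0.05. Gentamycin at 0.03–32 μg/mL served as the positive control.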
For orientation: In broth dilution the organism is exposed to a series of concentrations in liquid medium.

Another test relates to Enterococcus faecalis. Put plainly: Antibacterial activity against Enterococcus faecalis ATCC 29122 assessed as inhibition of bacterial growth at 100 uM by broth microdilution method. In kind it is functional, organism-based. A digest of the protocol:
(§1)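 Broth microdilution per EUCAST, run in duplicate, for two independent experiments. Pure compounds came from 10 mM stocks in 20% DMSO, diluted with water, and were tested at a final 100 μM for growth inhibition. Controls were gentamycin at 0.03–32 μg/mL (positive) and 0.25% DMSO with growth medium (negative).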

The subject of the next test is Staphylococcus aureus. Put plainly: Antibacterial activity against Staphylococcus aureus ATCC 25923 assessed as inhibition of bacterial growth at 100 uM by broth microdilution method. The test is classed as functional, organism-based. A digest of the protocol:
as §1

The next test relates to Pseudomonas aeruginosa. Put plainly: Antibacterial activity against Pseudomonas aeruginosa ATCC 27853 assessed as inhibition of bacterial growth at 100 uM by broth microdilution method. The test is classed as functional, organism-based. A digest of the protocol: as §1
A further test concerns Escherichia coli. Put plainly: Antibacterial activity against Escherichia coli ATCC 25922 assessed as inhibition of bacterial growth at 100 uM by broth microdilution method. In kind it is functional, organism-based. An outline of the steps:
as §1

Test [2] relates to Streptococcus agalactiae. Put plainly: Antibacterial activity against Streptococcus agalactiae ATCC 12386 assessed as inhibition of bacterial growth at 100 uM by broth microdilution method.
For test [3], the system named is Streptococcus agalactiae. Put plainly: Antibacterial activity against Streptococcus agalactiae ATCC 12386 assessed as inhibition of bacterial growth at 100 uM by broth microdilution method. The test is classed as functional, organism-based. A digest of the protocol:
as §1

≈ marks a conversion by molar mass, not a printed value. Calls of active or inactive are those of the source. The calls are words filed in the database; no cut-off is given here.

Usually MIC stands for the lowest concentration found to suppress growth.

As to `CC(C)=CCC[C@H](C)[C@H]1CC[C@]2(C)C[C@H]3[C@@H]4[C@H](CC[C@@H]12)C(=O)N1CCOC41C[C@@]3(C)O` (stereo partly specified), the result with Streptococcus agalactiae [1], in the test with Enterococcus faecalis, in the test on Staphylococcus aureus, in the test on Pseudomonas aeruginosa and in the test with Escherichia coli was inactive.

As for `CC(CCC[C@H](C)[C@H]1CC[C@]2(C)C[C@H]3C4=C(CC[C@@H]12)C(=O)N(CCO)[C@@H]4C[C@@]3(C)O)COC=O` (stereo partly specified), the outcome in the test with Streptococcus agalactiae [2] and in the test on Streptococcus agalactiae [3] was Active. The MIC against Streptococcus agalactiae [1] came to 86 µM (≈ 40.9 µg/mL). The outcome in the test on Enterococcus faecalis, in the test with Staphylococcus aureus, in the test on Pseudomonas aeruginosa and with Escherichia coli was inactive.

For `CC(C)=C/C=C\[C@H](C)[C@H]1CC[C@]2(C)C[C@H]3C4=C(CC[C@@H]12)C(=O)N(CCO)[C@@H]4C[C@@]3(C)O`, the outcome in the test with Streptococcus agalactiae [2] and in the test with Streptococcus agalactiae [3] was Active. In the test on Streptococcus agalactiae [1], this molecule registered an MIC of 66 µM (≈ 28.2 µg/mL). Also, the outcome in the test on Enterococcus faecalis, with Staphylococcus aureus, with Pseudomonas aeruginosa and with Escherichia coli was inactive.

Consider `CC(CCC[C@H](C)[C@H]1CC[C@]2(C)C[C@H]3C4=C(CC[C@@H]12)C(=O)N(CCO)[C@@H]4C[C@@]3(C)O)C(=O)O` (stereo partly specified), for which the result with Streptococcus agalactiae [1], in the test on Enterococcus faecalis, in the test with Staphylococcus aureus, with Pseudomonas aeruginosa and with Escherichia coli was inactive.

Take `CC(C)=CCC[C@H](C)[C@H]1CC[C@]2(C)C[C@H]3C4=C(CC[C@@H]12)C(=O)N(CCO)[C@@H]4C[C@@]3(C)O`: in the test on Streptococcus agalactiae [1], the MIC was determined as 64 µM (≈ 27.5 µg/mL). The outcome in the test on Enterococcus faecalis, in the test with Staphylococcus aureus, in the test with Pseudomonas aeruginosa and in the test on Escherichia coli was inactive. Moreover, in the test on Streptococcus agalactiae [3], the result was Active.

Take `C/C(=C\CC[C@H](C)[C@H]1CC[C@]2(C)C[C@H]3C4=C(CC[C@@H]12)C(=O)N(CCO)[C@@H]4C[C@@]3(C)O)C(=O)O`: the outcome in the test on Streptococcus agalactiae [1], in the test on Enterococcus faecalis, in the test with Staphylococcus aureus, with Pseudomonas aeruginosa and with Escherichia coli was inactive.

For `CC(CO)CCC[C@H](C)[C@H]1CC[C@]2(C)C[C@H]3C4=C(CC[C@@H]12)C(=O)N(CCO)[C@@H]4C[C@@]3(C)O` (stereo partly specified), the outcome with Streptococcus agalactiae [1], in the test on Enterococcus faecalis, with Staphylococcus aureus, with Pseudomonas aeruginosa and with Escherichia coli was inactive.

Consider `CNC(C)[C@@H]1CC[C@@H](N)[C@@H](O[C@H]2[C@H](O)[C@@H](O[C@H]3OC[C@](C)(O)[C@H](NC)[C@H]3O)[C@H](N)C[C@@H]2N)O1.CN[C@@H]1[C@@H](O)[C@@H](O[C@@H]2[C@@H](O)[C@H](O[C@H]3O[C@H](C(C)N)CC[C@H]3N)[C@@H](N)C[C@H]2N)OC[C@]1(C)O.CN[C@@H]1[C@@H](O)[C@@H](O[C@@H]2[C@@H](O)[C@H](O[C@H]3O[C@H](CN)CC[C@H]3N)[C@@H](N)C[C@H]2N)OC[C@]1(C)O` (stereo partly specified), for which, in the test with Streptococcus agalactiae [1], the MIC was determined as 3 µM.

Consider `C/C(=C\CC[C@H](C)[C@H]1CC[C@]2(C)C[C@H]3C4=C(CC[C@@H]12)C(=O)N(CCO)[C@@H]4C[C@@]3(C)O)CO`, for which the result with Streptococcus agalactiae [1], in the test on Enterococcus faecalis, with Staphylococcus aureus, in the test with Pseudomonas aeruginosa and in the test with Escherichia coli was inactive.
